Reference: ChEMBL document CHEMBL4689842, “EUbOPEN Chemogenomics Library wave 1” (2021)

Tested on: U2OS
Assay: Multiplex assay against U2OS
Format: toxicity, cell-based
Settings: human
How it was run: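 Live cells were stained at seeding with Hoechst33342, BioTracker Green Microtubule Cytoskeleton Dye, MitoTracker Red and Annexin V Alexa Fluor 680. Following compound addition, they were imaged on a CQ1 microscope at 37°C and 5% CO2 and gated by CellPathfinder machine learning into Hoechst high-intensity objects or normal cells, with normal cells split into healthy, pyknosed or fragmented nuclei and pyknosed cells into mitotic or apoptotic. Tubulin, mitochondrial-mass and membrane-permeability phenotypes are per cents of healthy-nucleus cells.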

[1] = 12 h, 1 µM, compound concentration 1 uM, replicate 1
[2] = 12 h, 1 µM, compound concentration 1 uM, replicate 2
[3] = 12 h, 10 µM, compound concentration 10 uM, replicate 1
[4] = 12 h, 10 µM, compound concentration 10 uM, replicate 2
[5] = 24 h, 1 µM, compound concentration 1 uM, replicate 1
[6] = 24 h, 1 µM, compound concentration 1 uM, replicate 2
[7] = 24 h, 10 µM, compound concentration 10 uM, replicate 1
[8] = 24 h, 10 µM, compound concentration 10 uM, replicate 2
[9] = 48 h, 1 µM, compound concentration 1 uM, replicate 1
[10] = 48 h, 1 µM, compound concentration 1 uM, replicate 2
[11] = 48 h, 10 µM, compound concentration 10 uM, replicate 1
[12] = 48 h, 10 µM, compound concentration 10 uM, replicate 2

## CC(C)Oc1ccccc1C(=O)Nc1ccccc1C(=O)Nc1cccc(S(=O)(=O)C(F)(F)F)c1
[1]
  Population Apoptotic (%): 47%
  Population Fragmented Nuclei (%): 14%
  Population Healthy Nuclei (%): 67%
  Population Hoechst High Intensity Objects (%): 11%
  Population Membrane Permeable-Phenotype (%): 4%
  Population Mitochondria Different-Phenotype (%): 61%
  Population Mitotic Cells (%): 52%
  Population Normal (%): 88%
  Population Pyknosed Nuclei (%): 18%
  Population Tubulin-Different-Phenotype (%): 55%
  Total Cell Count: 120
[2]
  Population Apoptotic (%): 33%
  Population Fragmented Nuclei (%): 20%
  Population Healthy Nuclei (%): 74%
  Population Hoechst High Intensity Objects (%): 5%
  Population Membrane Permeable-Phenotype (%): 10%
  Population Mitochondria Different-Phenotype (%): 45%
  Population Mitotic Cells (%): 66%
  Population Normal (%): 94%
  Population Pyknosed Nuclei (%): 6%
  Population Tubulin-Different-Phenotype (%): 37%
  Total Cell Count: 62
[3]
  Population Apoptotic (%): 68%
  Population Fragmented Nuclei (%): 14%
  Population Healthy Nuclei (%): 61%
  Population Hoechst High Intensity Objects (%): 8%
  Population Membrane Permeable-Phenotype (%): 95%
  Population Mitochondria Different-Phenotype (%): 61%
  Population Mitotic Cells (%): 32%
  Population Normal (%): 91%
  Population Pyknosed Nuclei (%): 24%
  Total Cell Count: 142
[4]
  Population Apoptotic (%): 90%
  Population Fragmented Nuclei (%): 17%
  Population Healthy Nuclei (%): 71%
  Population Hoechst High Intensity Objects (%): 4%
  Population Membrane Permeable-Phenotype (%): 97%
  Population Mitochondria Different-Phenotype (%): 92%
  Population Mitotic Cells (%): 10%
  Population Normal (%): 96%
  Population Pyknosed Nuclei (%): 10%
  Population Tubulin-Different-Phenotype (%): 100%
  Total Cell Count: 53
[5]
  Population Apoptotic (%): 55%
  Population Fragmented Nuclei (%): 15%
  Population Healthy Nuclei (%): 71%
  Population Hoechst High Intensity Objects (%): 8%
  Population Membrane Permeable-Phenotype (%): 2%
  Population Mitochondria Different-Phenotype (%): 48%
  Population Mitotic Cells (%): 44%
  Population Normal (%): 91%
  Population Pyknosed Nuclei (%): 13%
  Population Tubulin-Different-Phenotype (%): 48%
  Total Cell Count: 109
[6]
  Population Apoptotic (%): 33%
  Population Fragmented Nuclei (%): 21%
  Population Healthy Nuclei (%): 66%
  Population Hoechst High Intensity Objects (%): 7%
  Population Membrane Permeable-Phenotype (%): 11%
  Population Mitochondria Different-Phenotype (%): 58%
  Population Mitotic Cells (%): 66%
  Population Normal (%): 92%
  Population Pyknosed Nuclei (%): 11%
  Population Tubulin-Different-Phenotype (%): 35%
  Total Cell Count: 57
[7]
  Population Apoptotic (%): 74%
  Population Fragmented Nuclei (%): 23%
  Population Healthy Nuclei (%): 48%
  Population Hoechst High Intensity Objects (%): 6%
  Population Membrane Permeable-Phenotype (%): 92%
  Population Mitochondria Different-Phenotype (%): 74%
  Population Mitotic Cells (%): 25%
  Population Normal (%): 93%
  Population Pyknosed Nuclei (%): 27%
  Population Tubulin-Different-Phenotype (%): 100%
  Total Cell Count: 148
[8]
  Population Apoptotic (%): 100%
  Population Fragmented Nuclei (%): 17%
  Population Healthy Nuclei (%): 56%
  Population Hoechst High Intensity Objects (%): 11%
  Population Membrane Permeable-Phenotype (%): 91%
  Population Mitochondria Different-Phenotype (%): 94%
  Population Mitotic Cells (%): 0%
  Population Normal (%): 88%
  Population Tubulin-Different-Phenotype (%): 98%
  Total Cell Count: 55
[9]
  Population Apoptotic (%): 81%
  Population Fragmented Nuclei (%): 10%
  Population Healthy Nuclei (%): 74%
  Population Hoechst High Intensity Objects (%): 3%
  Population Membrane Permeable-Phenotype (%): 4%
  Population Mitochondria Different-Phenotype (%): 31%
  Population Mitotic Cells (%): 18%
  Population Normal (%): 96%
  Population Pyknosed Nuclei (%): 14%
  Population Tubulin-Different-Phenotype (%): 25%
  Total Cell Count: 109
[10]
  Population Apoptotic (%): 66%
  Population Fragmented Nuclei (%): 22%
  Population Healthy Nuclei (%): 72%
  Population Hoechst High Intensity Objects (%): 7%
  Population Membrane Permeable-Phenotype (%): 18%
  Population Mitochondria Different-Phenotype (%): 48%
  Population Mitotic Cells (%): 33%
  Population Normal (%): 92%
  Population Pyknosed Nuclei (%): 5%
  Population Tubulin-Different-Phenotype (%): 41%
  Total Cell Count: 56
[11]
  Population Apoptotic (%): 77%
  Population Fragmented Nuclei (%): 64%
  Population Healthy Nuclei (%): 19%
  Population Hoechst High Intensity Objects (%): 7%
  Population Membrane Permeable-Phenotype (%): 36%
  Population Mitochondria Different-Phenotype (%): 84%
  Population Mitotic Cells (%): 22%
  Population Normal (%): 93%
  Population Pyknosed Nuclei (%): 15%
  Population Tubulin-Different-Phenotype (%): 93%
  Total Cell Count: 190
[12]
  Population Apoptotic (%): 64%
  Population Fragmented Nuclei (%): 43%
  Population Healthy Nuclei (%): 38%
  Population Hoechst High Intensity Objects (%): 9%
  Population Membrane Permeable-Phenotype (%): 62%
  Population Mitochondria Different-Phenotype (%): 75%
  Population Mitotic Cells (%): 36%
  Population Normal (%): 90%
  Population Pyknosed Nuclei (%): 17%
  Population Tubulin-Different-Phenotype (%): 98%
  Total Cell Count: 64
